Results published in ChEMBL document CHEMBL1629526, “4-[1-(Substituted aryl/alkyl carbonyl)-benzoimidazol-2-yl]-benzenesulfonic acids: synthesis, antimicrobial activity, QSAR studies, and antiviral evaluation” (Eur J Med Chem, 2010).
In brackets after ≈: the same amount, converted by molar mass.

Columns and labels:
Coxsackievirus B4 [1] = experiment: Antiviral activity against Coxsackie virus B4 infected in african green monkey Vero cells assessed as inhibition of virus induced cytopathicity after 2 to 4 days by MTS assay; format: functional, organism-based; conditions: Enterovirus B
Influenza B virus [2] = experiment: Antiviral activity against Influenza B virus infected in MDCK cells assessed as inhibition of virus induced cytopathicity after 2 to 4 days by MTS assay; format: functional, organism-based
Human respirovirus 3 = experiment: Antiviral activity against parainfluenza-3 virus infected in african green monkey Vero cells assessed as inhibition of virus induced cytopathicity after 2 to 4 days by MTS assay; format: functional, organism-based; conditions: Human respirovirus 3, Vero
Aspergillus niger = experiment: Antimicrobial activity against Aspergillus niger after 7 days by tube dilution method; format: functional; conditions: 168 h
Staphylococcus aureus = experiment: Antimicrobial activity against Staphylococcus aureus after 24 hrs by tube dilution method; format: functional
Influenza B virus [3] = experiment: Antiviral activity against Influenza B virus infected in MDCK cells assessed as inhibition of virus induced cytopathicity by visual scoring of CPE; format: functional, organism-based
[4] = system: Mammalian orthoreovirus 1; experiment: Antiviral activity against Reovirus 1 virus infected in african green monkey Vero cells assessed as inhibition of virus induced cytopathicity after 2 to 4 days by MTS assay; format: functional, organism-based; conditions: Mammalian orthoreovirus 1, Vero
Influenza A virus [5] = experiment: Antiviral activity against Influenza A H3N2 virus subtype infected in MDCK cells assessed as inhibition of virus induced cytopathicity by visual scoring of CPE; format: functional, organism-based
Punta Toro virus = experiment: Antiviral activity against Punta Toro virus infected in african green monkey Vero cells assessed as inhibition of virus induced cytopathicity after 2 to 4 days by MTS assay; format: functional, organism-based
Felid alphaherpesvirus 1 = experiment: Antiviral activity against Feline herpesvirus 1 infected in cat CRFK cells assessed as inhibition of virus induced cytopathicity after 2 to 4 days by MTS assay; format: functional, organism-based; conditions: Felid alphaherpesvirus 1, CRFK
Feline coronavirus = experiment: Antiviral activity against Feline coronavirus infected in cat CRFK cells assessed as inhibition of virus induced cytopathicity after 2 to 4 days by MTS assay; format: functional, organism-based; conditions: Alphacoronavirus 1, CRFK
[6] = system: Vesicular stomatitis virus; experiment: Antiviral activity against Vesicular stomatitis virus infected in human HeLa cells assessed as inhibition of virus induced cytopathicity after 2 to 4 days by MTS assay; format: functional, organism-based
Human alphaherpesvirus 2 = experiment: Antiviral activity against Herpes simplex virus 2 G infected in HEL cells assessed as inhibition of virus induced cytopathicity after 2 to 4 days by MTS assay; format: functional, organism-based; conditions: Human alphaherpesvirus 2, strain G
[7] = Cytotoxicity against african green monkey Vero cells assessed as altered cell morphology; format: cell-based; conditions: chlorocebus sabaeus
Summary of the method: (§1)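 Uninfected cell cultures run alongside the antiviral assays, exposed to serial compound dilutions and incubated at 37 °C for 2–4 days. Toxicity was scored microscopically and reported as the minimum cytotoxic concentration (MCC), the lowest concentration causing a detectable change in normal cell morphology.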

Human alphaherpesvirus 1 [8] = experiment: Antiviral activity against Herpes simplex virus 1 KOS infected in HEL cells assessed as inhibition of virus induced cytopathicity after 2 to 4 days by MTS assay; format: functional, organism-based; conditions: Human alphaherpesvirus 1, KOS
[9] = system: Respiratory syncytial virus; experiment: Antiviral activity against Respiratory syncytial virus infected in human HeLa cells assessed as inhibition of virus induced cytopathicity by visual scoring of CPE; format: functional, organism-based
Sindbis virus = experiment: Antiviral activity against Sindbis virus infected in african green monkey Vero cells assessed as inhibition of virus induced cytopathicity after 2 to 4 days by MTS assay; format: functional, organism-based
Escherichia coli = experiment: Antimicrobial activity against Escherichia coli after 24 hrs by tube dilution method; format: functional
Human alphaherpesvirus 1 [10] = experiment: Antiviral activity against thymidine kinase deficient acyclovir-resistant Herpes simplex virus 1 KOS infected in HEL cells assessed as inhibition of virus induced cytopathicity after 2 to 4 days by MTS assay; format: functional, organism-based; conditions: Human alphaherpesvirus 1, KOS
Coxsackievirus B4 [11] = experiment: Antiviral activity against coxsackievirus B4 infected in human HeLa cells assessed as inhibition of virus induced cytopathicity by visual scoring of CPE; format: functional, organism-based; conditions: Enterovirus B
Vaccinia virus = experiment: Antiviral activity against Vaccinia virus infected in HEL cells assessed as inhibition of virus induced cytopathicity after 2 to 4 days by MTS assay; format: functional, organism-based; conditions: Orthopoxvirus vaccinia
Bacillus subtilis = experiment: Antimicrobial activity against Bacillus subtilis after 24 hrs by tube dilution method; format: functional
Summary of the method: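 Serial dilutions in double-strength nutrient broth (I.P.) with ciprofloxacin as reference, tube dilution, incubated 37 °C for 24 h. MIC is the lowest concentration that inhibited growth.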

Candida albicans = experiment: Antimicrobial activity against Candida albicans after 48 hrs by tube dilution method; format: functional
[12] = system: Vesicular stomatitis virus; experiment: Antiviral activity against Vesicular stomatitis virus infected in human HeLa cells assessed as inhibition of virus induced cytopathicity by visual scoring of CPE; format: functional, organism-based
[13] = system: Respiratory syncytial virus; experiment: Antiviral activity against Respiratory syncytial virus infected in human HeLa cells assessed as inhibition of virus induced cytopathicity after 2 to 4 days by MTS assay; format: functional, organism-based
[14] = Cytotoxicity against cat CRFK cells assessed as cell viability by MTS assay; format: cell-based, Felis catus
Summary of the method: (§2)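 Uninfected cultures were run in parallel with the antiviral assays. Viability was read by colorimetric formazan MTS assay.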

HeLa = experiment: Cytotoxicity against human HeLa cells assessed as cell viability by MTS assay; format: cell-based; conditions: hela; summary of the method: as §2
Coxsackievirus B4 [15] = experiment: Antiviral activity against coxsackievirus B4 infected in human HeLa cells assessed as inhibition of virus induced cytopathicity after 2 to 4 days by MTS assay; format: functional, organism-based; conditions: Enterovirus B
[16] = system: Vesicular stomatitis virus; experiment: Antiviral activity against Vesicular stomatitis virus infected in HEL cells assessed as inhibition of virus induced cytopathicity after 2 to 4 days by MTS assay; format: functional, organism-based
[17] = Cytotoxicity against human HeLa cells assessed as altered cell morphology; format: cell-based; summary of the method: as §1
Influenza A virus [18] = experiment: Antiviral activity against Influenza A H3N2 virus subtype infected in MDCK cells assessed as inhibition of virus induced cytopathicity after 2 to 4 days by MTS assay; format: functional, organism-based
[19] = Cytotoxicity against MDCK cells assessed as altered cell morphology; format: cell-based, Canis lupus familiaris; conditions: dog; summary of the method: as §1
[20] = Cytotoxicity against human HEL cells assessed as altered cell morphology; format: cell-based; summary of the method: as §1
MDCK = experiment: Cytotoxicity against MDCK cells assessed as cell viability by MTS assay; format: cell-based, Canis lupus familiaris; conditions: dog, mdck; summary of the method: as §2

| SMILES | EC50 (Coxsackievirus B4 [1]) [µg/mL] | EC50 (Influenza B virus [2]) [µg/mL] | EC50 (Human respirovirus 3) [µg/mL] | MFC (Aspergillus niger) [µg/mL] | MBC (Staphylococcus aureus) [µg/mL] | EC50 (Influenza B virus [3]) [µg/mL] | EC50 [4] [µg/mL] | EC50 (Influenza A virus [5]) [µg/mL] | EC50 (Punta Toro virus) [µg/mL] | EC50 (Felid alphaherpesvirus 1) [µg/mL] | EC50 (Feline coronavirus) [µg/mL] | EC50 [6] [µg/mL] | EC50 (Human alphaherpesvirus 2) [µg/mL] | MCC [7] [µg/mL] | EC50 (Human alphaherpesvirus 1 [8]) [µg/mL] | EC50 [9] [µg/mL] | EC50 (Sindbis virus) [µg/mL] | EC50 (Human alphaherpesvirus 1 [10]) [µg/mL] | EC50 (Vaccinia virus) [µg/mL] | MCC [20] [µg/mL] | further results |
| --- | --- | --- | --- | --- | --- | --- | --- | --- | --- | --- | --- | --- | --- | --- | --- | --- | --- | --- | --- | --- | --- |
| CCCCCCCC/C=C/CCCCCCCC(=O)n1c(-c2ccc(S(=O)(=O)O)cc2)nc2ccccc21 | > 100 | > 100 | > 100 | > 50 | 12.5 (≈ 23.2 µM) | > 100 | > 100 | > 100 | > 100 | > 100 | > 100 | > 100 | > 100 | > 100 | > 100 | > 100 | > 100 | > 100 | > 100 | > 100 | MBC (Escherichia coli): 3.12 µg/mL (≈ 5.79 µM); EC50 (Coxsackievirus B4 [11]): > 100 µg/mL; MBC (Bacillus subtilis): 50 µg/mL (≈ 92.8 µM); MFC (Candida albicans): 50 µg/mL (≈ 92.8 µM); EC50 [12]: > 100 µg/mL; EC50 [13]: > 100 µg/mL; CC50 ([14]; crfk): > 100 µg/mL; CC50 (HeLa): > 100 µg/mL; EC50 (Coxsackievirus B4 [15]): > 100 µg/mL; EC50 [16]: > 100 µg/mL; MCC [17]: > 100 µg/mL; EC50 (Influenza A virus [18]): > 100 µg/mL; MCC [19]: > 100 µg/mL; CC50 (MDCK): > 100 µg/mL |
| Cc1ccc(S(=O)(=O)n2c(-c3ccc(S(=O)(=O)O)cc3)nc3ccccc32)cc1 | > 100 | > 100 | > 100 | > 50 | 6.25 (≈ 14.6 µM) | > 100 | 100 (≈ 233 µM) | > 100 | > 100 | > 100 | > 100 | > 100 | > 100 | > 100 | > 100 | > 100 | > 250 | > 100 | > 100 | > 100 | MBC (Escherichia coli): 12.5 µg/mL (≈ 29.2 µM); EC50 (Coxsackievirus B4 [11]): > 100 µg/mL; MBC (Bacillus subtilis): 12.5 µg/mL (≈ 29.2 µM); MFC (Candida albicans): 50 µg/mL (≈ 117 µM); EC50 [12]: > 100 µg/mL; EC50 [13]: > 100 µg/mL; CC50 ([14]; crfk): > 100 µg/mL; CC50 (HeLa): > 100 µg/mL; EC50 (Coxsackievirus B4 [15]): > 100 µg/mL; EC50 [16]: > 100 µg/mL; MCC [17]: > 100 µg/mL; EC50 (Influenza A virus [18]): > 100 µg/mL; MCC [19]: > 100 µg/mL; CC50 (MDCK): > 100 µg/mL |
| O=c1[nH]c(=O)n([C@H]2C[C@H](O)[C@@H](CO)O2)cc1/C=C/Br [BRIVUDINE] |  |  |  |  |  |  |  |  |  |  |  |  |  |  |  |  |  | > 250 | 112 (≈ 336 µM) | > 250 |  |
| Nc1ccn(C[C@@H](CO)OCP(=O)(O)O)c(=O)n1.O.O [CIDOFOVIR] |  |  |  |  |  |  |  |  |  |  |  |  | 0.2 |  | 0.4 |  |  | > 250 | > 250 | > 250 |  |
| Nc1nc2c(ncn2COC(CO)CO)c(=O)[nH]1 [GANCICLOVIR] |  |  |  |  |  |  |  |  |  | > 100 | 1.7 (≈ 6.66 µM) |  | 0.03 (≈ 0.118 µM) |  | 0.03 (≈ 0.118 µM) |  |  | 58 (≈ 227 µM) |  | > 100 | CC50 ([14]; CRFK cells, read-out: CC50): > 100 µg/mL |
